Experiments:
Assay type in all cases: cell-based
[1] = (§1) Allosteric modulation of alpha1beta2gamma2S GABAA receptor expressed in Xenopus laevis oocytes assessed as stimulation of GABA-induced chloride current by electrophysiology; conditions: Oocyte
Summary of the method: (§2)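 Two-microelectrode voltage clamp of oocytes. GABA applied at EC3-10 (3-10% of maximal current), set at the start of each experiment. Compound pre-applied for 1 min before GABA. Enhancement taken as (I(GABA+Comp)/IGABA) - 1. Concentration-response data fitted to 1/[1 + (EC50/[Comp])nH]. Mean ± SE from ≥4 oocytes and ≥2 oocyte batches.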

[2] = system: Oocyte; assay: as §1; summary of the method: as §2
[3] = system: Oocyte; assay: Allosteric modulation of alpha1beta2gamma2S GABAA receptor expressed in Xenopus laevis oocytes assessed as stimulation of GABA-induced chloride current at 100 uM by electrophysiology
Summary of the method: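 Two-microelectrode voltage clamp; GABA at EC3-10 (eliciting 3–10% of maximal current, determined at the start of each experiment). Test material applied for 1 min equilibration before GABA, then co-applied. Stimulation calculated as (I(GABA+Comp)/IGABA) − 1 at 100 µM, reported as %. Mean ± SE, n = 4–7 oocytes, at least two oocyte batches; oocytes with currents >3 µA discarded.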

[4] = system: Oocyte; assay: Allosteric modulation of alpha1beta2gamma2S GABAA receptor expressed in Xenopus laevis oocytes assessed as stimulation of GABA-induced chloride current at 300 uM by electrophysiology; summary of the method: as §2

SMILES	EC50 [1]	Activity [2]	Activity [3]	Activity [4]
CC(=O)O[C@H](C[C@@H](C)[C@H]1C(=O)[C@H](O)[C@@]2(C)[C@@H]3CC[C@H]4C(C)(C)[C@@H](O[C@@H]5OC[C@@H](O)[C@H](O)[C@H]5O)CC[C@@]45C[C@@]35CC[C@]12C)[C@H]1OC1(C)C	27 µM	Dose-dependent effect	1690%	1950%
CC(=O)O[C@@H]1C[C@@]23C[C@@]24CC[C@H](O)C(C)(C)[C@@H]4CC[C@H]3[C@]2(C)C[C@@H]3O[C@]4(C[C@@H](C)[C@@H]3[C@@]12C)O[C@H](O)[C@@]1(C)O[C@H]41			126%	
C[C@@H]1C[C@@H]2O[C@@]3(O[C@@H]2C(C)(C)O)[C@H](O)[C@@]2(C)[C@@H]4CC[C@H]5C(C)(C)[C@@H](O[C@@H]6OC[C@@H](O)[C@H](O)[C@H]6O)CC[C@@]56C[C@@]46CC[C@]2(C)[C@@H]13	28 µM	Dose-dependent effect	189%	256%
CC(=O)OC(C)(C)[C@H]1O[C@@]23O[C@H]1C[C@@H](C)[C@@H]2[C@@]1(C)CC[C@@]24C[C@@]25CC[C@H](O[C@@H]2OC[C@H](O)[C@H](O)[C@H]2O)C(C)(C)[C@@H]5CC[C@H]4[C@]1(C)[C@H]3O	26 µM	Dose-dependent effect	271%	289%
C[C@@H]1C[C@@H]2O[C@@]3(O[C@@H]2C(C)(C)O)[C@H](O)[C@@]2(C)[C@@H]4CC[C@H]5C(C)(C)[C@@H](O)CC[C@@]56C[C@@]46CC[C@]2(C)[C@@H]13			104%	
CC(=O)O[C@@H]1C[C@@]23C[C@@]24CC[C@H](O[C@@H]2OC[C@@H](O)[C@H](O)[C@H]2O)C(C)(C)[C@@H]4CC[C@H]3[C@]2(C)C[C@@H]3O[C@]4(C[C@@H](C)[C@@H]3[C@@]12C)O[C@H](O)[C@@]1(C)O[C@@H]41 [ACTEIN]	36 µM	Dose-dependent effect	305%	378%
CC(=O)O[C@H](C[C@@H](C)[C@H]1C(=O)[C@H](O)[C@@]2(C)[C@@H]3CC[C@H]4C(C)(C)[C@@H](O)CC[C@@]45C[C@@]35CC[C@]12C)[C@H]1OC1(C)C			64%	

— ChEMBL document CHEMBL1649354, “Bioactivity-guided isolation of GABA(A) receptor modulating constituents from the rhizomes of Actaea racemosa” (J Nat Prod, 2010)
